Assay results reported in ChEMBL document CHEMBL1629510, “Efficient synthesis of (6-deoxy-glycopyranosid-6-yl) sulfone derivatives and their effect on Ca2+-ATPase” (Eur J Med Chem, 2010).

Key:
Assay type in all cases: microsomes
Conditions in all cases: Microsome
Capra hircus [1] = species on record: Capra hircus; experiment: Induction of magnesium independent calcium-transporting ATPase activity in goat spermatozoa microsomal membranes at 70 nM by spectrophotometry
Summary of the method: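 Mg2+-independent Ca2+-ATPase in goat sperm microsomes (2 µg protein) was measured without blockers over varying compound concentrations. Incubation used 3 mM ATP in imidazole/sucrose buffer with EDTA and 2-mercaptoethanol, ±4 mM CaCl2, for 30 min at 37 °C, stopped with ice-cold 7% TCA and read spectrophotometrically. Activity is the difference between the +Ca2+ and −Ca2+ reactions.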

Capra hircus [2] = species on record: Capra hircus; experiment: Induction of magnesium independent calcium-transporting ATPase activity in goat spermatozoa microsomal membranes at 20 ug by spectrophotometry in presence of […] of calcium channel blocker thapsigargin
Summary of the method: (§1)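 The compound (20 µg) was added together with a fixed concentration of the blocker. Reactions were stopped with 7% ice-cold TCA and read spectrophotometrically. Ca2+-dependent activity (+Ca2+ minus −Ca2+) is given as percent stimulation or inhibition, averaged over four assays.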

Capra hircus [3] = species on record: Capra hircus; experiment: Induction of magnesium independent calcium-transporting ATPase activity in goat spermatozoa microsomal membranes at 20 ug by spectrophotometry in presence of 1 mM of calcium channel blocker orthovanadate; summary of the method: as §1
Capra hircus [4] = species on record: Capra hircus; experiment: Induction of magnesium independent calcium-transporting ATPase activity in goat spermatozoa microsomal membranes at 20 ug by spectrophotometry in presence of 300 uM of calcium channel blocker verapamil; summary of the method: as §1

Row | Compound | Activity (Capra hircus [1]) [%] | Activity (Capra hircus [2]) [%] | Activity (Capra hircus [3]) [%] | Activity (Capra hircus [4]) [%]
1 | CO[C@H]1O[C@H](CS(=O)(=O)C[C@H]2O[C@H](OC)[C@H](O)[C@H](O)[C@@H]2O)[C@@H](O)[C@H](O)[C@H]1O | 30 | -31 | -17 | -9
2 | CO[C@H]1O[C@H](CS(=O)(=O)C[C@H]2O[C@H](OC)[C@H](O)[C@@H](O)[C@@H]2O)[C@@H](O)[C@H](O)[C@@H]1O | 43 | -35 | 4 | -3
3 | CO[C@H]1O[C@H](CS(=O)(=O)C[C@H]2O[C@H](OC)[C@H](O)[C@@H](O)[C@@H]2O)[C@@H](O)[C@H](O)[C@H]1O | 36 | -28 | -24 | -14
4 | CO[C@H]1O[C@H](CS(=O)(=O)C[C@H]2O[C@@H](OC)[C@H](O)[C@H](O)[C@@H]2O)[C@@H](O)[C@H](O)[C@@H]1O | 45 | -27 | -19 | -5

Continued, values first:

Row | Activity (Capra hircus [1]) [%] | Activity (Capra hircus [2]) [%] | Activity (Capra hircus [3]) [%] | Activity (Capra hircus [4]) [%] | Compound
5 | 53 | -36 | -25 | -21 | CO[C@H]1O[C@H](CS(=O)(=O)C[C@H]2O[C@H](OC)[C@H](O)[C@@H](O)[C@H]2O)[C@@H](O)[C@H](O)[C@@H]1O
6 | 30 | -33 | -21 | -8 | CO[C@@H]1O[C@H](CS(=O)(=O)C[C@H]2O[C@@H](OC)[C@H](O)[C@H](O)[C@@H]2O)[C@@H](O)[C@@H](O)[C@H]1O
7 | 32 | -38 | -8 | -5 | CO[C@H]1O[C@H](CS(=O)(=O)C[C@H]2O[C@H](OC)[C@H](O)[C@@H](O)[C@H]2O)[C@@H](O)[C@H](O)[C@H]1O
8 | 49 | -29 | -27 | -2 | CO[C@H]1O[C@H](CS(=O)(=O)C[C@H]2O[C@H](OC)[C@@H](O)[C@@H](O)[C@@H]2O)[C@@H](O)[C@H](O)[C@@H]1O
